Measurements as given in ChEMBL document CHEMBL1134798, “Pharmacological evaluation of a diarylmethylene-piperidine derivative: a new potent atypical antipsychotic?” (Bioorg Med Chem Lett, 2001).
Active and inactive are the calls of the source. The rule behind the calls is not given here.

Columns and labels:
Mus musculus [1] = experiment: Effective dose required for inhibition of apomorphine(sc, 2.5 mg/kg ) induced climbing in mice on ip administration; assay type: functional; settings: route intraperitoneal
In short: (§1)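 Apomorphine hydrochloride given sc at 2.5 mg/kg to induce climbing and stereotypy. Compounds dosed 30 min earlier, groups of eight mice. ED50 for each behaviour by non-linear regression.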

Mus musculus [2] = experiment: Effective dose required for inhibition of DOI-induced head-twitches in mice on ip administration; assay type: functional
In short: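 Head-twitches elicited by ip (±)-DOI hydrochloride, 1.6 mg/kg. Mice (groups of eight) pretreated ip 30 min before DOI. Twitches counted for 5 min starting 5 min after DOI. ED50 by non-linear regression.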

Mus musculus [3] = experiment: Effective dose required for inhibition of apomorphine(sc, 2.5 mg/kg ) induced stereotypy in mice on ip administration; assay type: functional; settings: route intraperitoneal; in short: as §1
[4] = target: Serotonin 2 (5-HT2) receptor (Homo sapiens, UniProt P41595+P28223+P28335); experiment: In vitro binding affinity for 5-hydroxytryptamine 2 receptor; assay type: protein assay
D(4) dopamine receptor = target: T1, D(4) dopamine receptor (Homo sapiens, UniProt P21917); experiment: In vitro binding affinity for Dopamine receptor D4
T1 sequence (P21917 whole entry): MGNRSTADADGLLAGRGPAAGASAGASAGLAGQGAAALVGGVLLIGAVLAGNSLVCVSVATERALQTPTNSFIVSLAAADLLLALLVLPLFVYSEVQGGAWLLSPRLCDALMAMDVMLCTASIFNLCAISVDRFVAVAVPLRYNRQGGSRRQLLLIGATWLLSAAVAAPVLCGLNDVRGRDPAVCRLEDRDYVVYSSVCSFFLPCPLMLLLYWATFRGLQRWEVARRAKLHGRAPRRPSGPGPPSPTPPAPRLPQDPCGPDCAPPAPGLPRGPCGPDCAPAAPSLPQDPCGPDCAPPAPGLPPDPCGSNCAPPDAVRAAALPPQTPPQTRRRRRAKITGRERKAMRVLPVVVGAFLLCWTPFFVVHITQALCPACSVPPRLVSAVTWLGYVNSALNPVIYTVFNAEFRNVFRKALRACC

Mus musculus [5] = organism: Mus musculus; experiment: Anticholinergic effect evaluated in mice using oxotremorine induced salivation; assay type: functional
In short: (§2)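 Oxotremorine 0.25 mg/kg ip induced tremors and salivation. Compounds were given ip 30 min beforehand, groups of six mice. Scoring every 5 min over 30 min. ED50 from non-linear regression.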

Mus musculus [6] = organism: Mus musculus; experiment: Lethality in mice evaluated in IRWIN-test; assay type: functional
In short: (§3)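 Irwin observational test run to a standard protocol after ip administration.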

Mus musculus [7] = organism: Mus musculus; experiment: Anticholinergic effect evaluated in mice using oxotremorine induced tremors; assay type: functional; in short: as §2
Mus musculus [8] = organism: Mus musculus; experiment: Induction of convulsions in mice evaluated in IRWIN-test; assay type: functional; in short: as §3
Mus musculus [9] = organism: Mus musculus; experiment: Induction of sedation in mice evaluated in IRWIN-test; assay type: functional; in short: as §3
Mus musculus [10] = experiment: Effective dose required for inhibition of apomorphine(sc, 2.5 mg/kg ) induced climbing in mice on po administration; assay type: functional
In short: (§4)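 Mice were dosed po 30 min before apomorphine hydrochloride (2.5 mg/kg sc), in groups of eight. ED50 for inhibition of climbing or stereotypy was derived by non-linear regression.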

Mus musculus [11] = experiment: Effective dose required for inhibition of apomorphine(sc, 2.5 mg/kg ) induced stereotypy in mice on […]; assay type: functional; in short: as §4
Mus musculus [12] = experiment: Decrease in number of avoidance responses in mice at a dose ~100 mg/kg; assay type: functional; settings: at 100 mg/kg
Mus musculus [13] = experiment: Decrease in number of avoidance responses in mice at a dose ~110 mg/kg; assay type: functional
Mus musculus [14] = experiment: Decrease in number of avoidance responses in mice at a dose ~115 mg/kg; assay type: functional
Mus musculus [15] = experiment: Decrease in number of avoidance responses in mice at a dose ~60 mg/kg; assay type: functional; settings: at 60 mg/kg
Mus musculus [16] = experiment: Antagonistic activity on amphetamine-induced stereotypy at a dose of 100 umol/kg (p<0.05); assay type: functional
Mus musculus [17] = experiment: Decrease in d-amphetamine-induced hyperactivity at a dose of 10 umol/kg (p<0.01); assay type: functional
Rattus norvegicus [18] = experiment: Decrease in arterial blood pressure by the compound at a dose of 43.1-431 mg/kg in rats 24 hr after oral administration; No significant; assay type: functional, organism-based; settings: Artery
Rattus norvegicus [19] = experiment: Increase in heart rate by the compound at a dose of 43.1-431 mg/kg in rats on oral administration; No significant; assay type: functional, organism-based
Mus musculus [20] = experiment: Anticholinergic effect evaluated in mice using oxotremorine induced salivation(ip); assay type: functional
In short: (§5)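 Mice were dosed ip 30 min before oxotremorine (0.25 mg/kg ip), in groups of six. Salivation and tremors were scored every 5 min for 30 min. ED50 was derived by non-linear regression.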

Mus musculus [21] = experiment: Anticholinergic effect evaluated in mice using oxotremorine induced tremors(ip); assay type: functional; in short: as §5
Mus musculus [22] = experiment: Decrease in number of avoidance responses in mice at a dose ~10 mg/kg; assay type: functional; settings: at 10 mg/kg
Mus musculus [23] = experiment: Decrease in number of avoidance responses in mice at a dose ~25 mg/kg; assay type: functional
Mus musculus [24] = experiment: Decrease in number of avoidance responses in mice at a dose ~50 mg/kg; assay type: functional
Mus musculus [25] = experiment: Induction of catalepsy up to a dose of 160 mg/kg when administered po in mice; No induction; assay type: functional, organism-based; set-up: dose 160 mg/kg
Rattus norvegicus [26] = experiment: Decrease in arterial blood pressure by the compound at a dose of 32.7 mg/kg in rats 0.5-2.5h after administration; assay type: functional, Artery
Rattus norvegicus [27] = experiment: Increase in heart rate by the compound at a dose of 10.5 mg/kg in rats; assay type: functional

Row | Structure (SMILES) | ED50 (Mus musculus [1]) | ED50 (Mus musculus [2]) | ED50 (Mus musculus [3]) | Activity (Mus musculus [6]) | Activity (Mus musculus [8]) | Activity (Mus musculus [9]) | ED50 (Mus musculus [10]) | ED50 (Mus musculus [11]) | further results
1 | OCCOCCN1CCN(C2=Nc3ccccc3Sc3ccccc32)CC1 [QUETIAPINE] | 51 µmol/kg | 9 µmol/kg | 60 µmol/kg |  |  |  |  |  | 
2 | NC(=O)C1CCC(CN2CCC(=C(c3ccccc3)c3ccc(F)cc3)CC2)O1 (configuration not stated) | 46 µmol/kg | 16 µmol/kg | 69 µmol/kg | 1000 | 320 | 100 | 140 µmol/kg | 290 µmol/kg | Log Ki [4]: -7.5; Ki (D(4) dopamine receptor): 158 nM; Activity (Mus musculus [5]): 20; Activity (Mus musculus [7]): 32; Decrease in No. of avoidence responses (Mus musculus [12]): 27%; Decrease in No. of avoidence responses (Mus musculus [13]): 45%; Decrease in No. of avoidence responses (Mus musculus [14]): 80%; Decrease in No. of avoidence responses (Mus musculus [15]): 12.5%; Decrease (Mus musculus [16]): 13%; Decrease (Mus musculus [17]): 44%; Decrease in arterial blood pressure (Rattus norvegicus [18]): inactive; Increase in heart rate (Rattus norvegicus [19]): inactive
3 | O=C(CCCN1CCC(O)(c2ccc(Cl)cc2)CC1)c1ccc(F)cc1 [HALOPERIDOL] | 0.32 µmol/kg | 0.61 µmol/kg | 0.31 µmol/kg |  |  |  |  |  | 
4 | CN1CCN(C2=Nc3cc(Cl)ccc3Nc3ccccc32)CC1 [CLOZAPINE] | 28 µmol/kg | 1.5 µmol/kg | 67 µmol/kg | 320 | 180 | 3.2 | 30 µmol/kg | 62 µmol/kg | Activity (Mus musculus [20]): 8; Activity (Mus musculus [21]): 12; Decrease in No. of avoidence responses (Mus musculus [22]): 10%; Decrease in No. of avoidence responses (Mus musculus [23]): 65%; Decrease in No. of avoidence responses (Mus musculus [24]): 85%; Induction of catalepsy (Mus musculus [25]): inactive; Decrease in arterial blood pressure (Rattus norvegicus [26]): 32%; Increase in heart rate (Rattus norvegicus [27]): 49%
